Assay results reported in ChEMBL document CHEMBL3046718, “Synthesis and herbicidal activity of 5-(4-hydroxybenzyl)-2-thioxoimidazolidin-4-one esters” (2011).

Assays:
Assay type in all cases: functional
[1] = test system: Arabidopsis thaliana; assay: Herbicidal activity against Arabidopsis thaliana assessed as inhibition of seed germination at 200 ug/ml relative to control
How it was run: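 Five sterilized Arabidopsis thaliana […] per well in 24-well sterile plates, each with 100 μL of test solution at 200 mg/L, grown in an illumination incubator. Distilled water served as blank and metazachlor as positive control. Inhibitory ratio (0–100%) was scored against distilled water.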

[2] = test system: Triticum aestivum; assay: Herbicidal activity against Triticum aestivum (wheat) assessed as inhibition of root growth at 200 ug/ml relative to control; settings: read-out: GI
How it was run: (§1)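 Seedlings were grown in an illumination incubator from ten Zea mays seeds or five Triticum aestivum seeds per plate, on filter paper wetted with 2 mL of test solution at 200 mg/L. Distilled water served as blank and metazachlor as positive control. Inhibitory ratio (0–100%) was scored against distilled water.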

[3] = test system: Triticum aestivum; assay: Herbicidal activity against Triticum aestivum (wheat) assessed as inhibition of height growth at 200 ug/ml relative to control; settings: read-out: GI; how it was run: as §1
[4] = test system: Zea mays; assay: Herbicidal activity against Zea mays (maize) assessed as inhibition of root growth at 200 ug/ml relative to control; settings: read-out: GI; how it was run: as §1
[5] = test system: Zea mays; assay: Herbicidal activity against Zea mays (maize) assessed as inhibition of height growth at 200 ug/ml relative to control; settings: read-out: GI; how it was run: as §1
[6] = test system: Setaria viridis; assay: Herbicidal activity against Setaria viridis (green foxtail) at 1000 g/ha treated as post-emergence under greenhouse condition
[7] = test system: Echinochloa crus-galli; assay: Herbicidal activity against Echinochloa crus-galli (barnyard grass) at 1000 g/ha treated as post-emergence under greenhouse condition
[8] = test system: Stellaria media; assay: Herbicidal activity against Stellaria media at 1000 g/ha treated as post-emergence under greenhouse condition
[9] = test system: Echinochloa crus-galli; assay: Herbicidal activity against Echinochloa crus-galli (barnyard grass) at 1000 g/ha treated as pre-emergence under greenhouse condition
[10] = test system: Setaria viridis; assay: Herbicidal activity against Setaria viridis (green foxtail) at 1000 g/ha treated as pre-emergence under greenhouse condition
[11] = test system: Stellaria media; assay: Herbicidal activity against Stellaria media at 1000 g/ha treated as pre-emergence under greenhouse condition

Compound | inhibition at 200 µg/mL [1] | inhibition of growth at 200 µg/mL [2] | inhibition of growth at 200 µg/mL [3] | inhibition of growth at 200 µg/mL [4] | inhibition of growth at 200 µg/mL [5] | inhibition at 1000 g/ha [6] | inhibition at 1000 g/ha [7] | inhibition at 1000 g/ha [8] | inhibition at 1000 g/ha [9] | inhibition at 1000 g/ha [10] | inhibition at 1000 g/ha [11]
Cc1ccccc1C(=O)Oc1ccc(CC2NC(=S)NC2=O)cc1 (configuration not stated) | 60% | 20.7% | 5.8% | 33.5% | 53.2% |  |  |  |  |  | 
COc1ccc(C(=O)Oc2ccc(CC3NC(=S)NC3=O)cc2)cc1OC (configuration not stated) | 50% | 43.1% | 26.1% | 64.2% | 57.9% |  |  |  |  |  | 
O=C(Cc1ccccc1)Oc1ccc(CC2NC(=S)NC2=O)cc1 (configuration not stated) | 20% | 42.1% | 34.9% | 58.1% | 53.9% |  |  |  |  |  | 
O=C(COc1ccc(Cl)cc1Cl)Oc1ccc(CC2NC(=S)NC2=O)cc1 (configuration not stated) | 50% | 99.6% | 97.8% | 74.9% | 65.5% |  |  |  |  |  | 
COc1ccccc1C(=O)Oc1ccc(CC2NC(=S)NC2=O)cc1 (configuration not stated) | 50% | 79.1% | 81.3% | -29% | -26.2% |  |  |  |  |  | 
O=C(COc1ccc(Cl)cc1)Oc1ccc(CC2NC(=S)NC2=O)cc1 (configuration not stated) | 40% | 99.6% | 95.2% | 59.4% | 16.4% |  |  |  |  |  | 
COc1cc(C(=O)Oc2ccc(CC3NC(=S)NC3=O)cc2)cc(OC)c1OC (configuration not stated) | 10% | 59.7% | 42.3% | 19.9% | 22.1% |  |  |  |  |  | 
O=C(Oc1ccc(CC2NC(=S)NC2=O)cc1)c1ccc(-c2ccccc2)cc1 (configuration not stated) | 5% | 3.2% | 20.9% | 48.7% | 42.4% |  |  |  |  |  | 
CC(C)(C)c1ccc(C(=O)Oc2ccc(CC3NC(=S)NC3=O)cc2)cc1 (configuration not stated) | 10% | 25.9% | 55.5% | 22.5% | 30.9% |  |  |  |  |  | 
O=C(Cc1cccc2ccccc12)Oc1ccc(CC2NC(=S)NC2=O)cc1 (configuration not stated) | 10% | 56.7% | 100% | 88% | 77.4% | 0% | 0% | 0% | 50% | 50% | 60%
O=C(Oc1ccc(CC2NC(=S)NC2=O)cc1)c1cc([N+](=O)[O-])cc([N+](=O)[O-])c1 (configuration not stated) | 5% | 18.8% | 86.2% | 71% | 27.8% |  |  |  |  |  | 
O=C(Oc1ccc(CC2NC(=S)NC2=O)cc1)c1cccs1 (configuration not stated) | 20% | 15.5% | -1.2% | -24.7% | 11.6% |  |  |  |  |  | 
O=C(/C=C/c1ccccc1)Oc1ccc(CC2NC(=S)NC2=O)cc1 (configuration not stated) | 10% | 2.5% | 33.8% | 77.9% | 52.7% |  |  |  |  |  | 
O=C(Cc1cc(C(F)(F)F)cc(C(F)(F)F)c1)Oc1ccc(CC2NC(=S)NC2=O)cc1 (configuration not stated) | 5% | 32.7% | 65.5% | 71.5% | 45.5% |  |  |  |  |  | 
O=C(Cc1ccc(F)cc1)Oc1ccc(CC2NC(=S)NC2=O)cc1 (configuration not stated) | 20% | 86.6% | 50.2% | 77.3% | 70.1% |  |  |  |  |  | 
O=C(Oc1ccc(CC2NC(=S)NC2=O)cc1)c1ccco1 (configuration not stated) | 40% | 30.3% | 27.5% | 60.7% | 72.8% |  |  |  |  |  | 
CC(=O)Oc1ccc(CC2NC(=S)NC2=O)cc1 (configuration not stated) | 10% | 20.9% | -3.6% | -6.7% | -14.5% |  |  |  |  |  | 
O=C(Oc1ccc(CC2NC(=S)NC2=O)cc1)c1ccc(F)cc1 (configuration not stated) | 20% | -8.5% | -22.9% | 66.3% | 32.8% |  |  |  |  |  | 

Compound | inhibition at 200 µg/mL [1] | inhibition of growth at 200 µg/mL [2] | inhibition of growth at 200 µg/mL [3] | inhibition of growth at 200 µg/mL [4] | inhibition of growth at 200 µg/mL [5] | inhibition at 1000 g/ha [6] | inhibition at 1000 g/ha [7] | inhibition at 1000 g/ha [8] | inhibition at 1000 g/ha [9] | inhibition at 1000 g/ha [10] | inhibition at 1000 g/ha [11]
O=C(Oc1ccc(CC2NC(=S)NC2=O)cc1)c1ccccc1 (configuration not stated) | 10% | 16.2% | -11.1% | 44.5% | 26.6% |  |  |  |  |  | 
O=C(Oc1ccc(CC2NC(=S)NC2=O)cc1)c1cccc([N+](=O)[O-])c1 (configuration not stated) | 20% | 16.3% | 20.6% | -16.3% | 3.9% |  |  |  |  |  | 
O=C(Oc1ccc(CC2NC(=S)NC2=O)cc1)c1ccccc1F (configuration not stated) | 30% | 57.9% | 48.4% | -30.2% | -19.4% |  |  |  |  |  | 
COc1ccc(C(=O)Oc2ccc(CC3NC(=S)NC3=O)cc2)c(OC)c1 (configuration not stated) | 20% | 10.7% | -2.9% | -11.6% | 19.6% |  |  |  |  |  | 
COc1cccc(C(=O)Oc2ccc(CC3NC(=S)NC3=O)cc2)c1OC (configuration not stated) | 20% | 20.9% | -10.9% | 11.2% | 6.7% |  |  |  |  |  | 
O=C(Oc1ccc(CC2NC(=S)NC2=O)cc1)c1ccccc1Cl (configuration not stated) | 30% | 53.4% | 24.7% | 5.9% | 53.4% |  |  |  |  |  | 
O=C(Oc1ccc(CC2NC(=S)NC2=O)cc1)c1ccccc1[N+](=O)[O-] (configuration not stated) | 40% | 10.6% | 3.7% | 7.6% | 63.6% |  |  |  |  |  | 
O=C(Oc1ccc(CC2NC(=S)NC2=O)cc1)c1cccc(Cl)c1 (configuration not stated) | 70% | 47.5% | 8.8% | 22.1% | 41.7% |  |  |  |  |  | 
O=C(Oc1ccc(CC2NC(=S)NC2=O)cc1)c1ccc(Br)cc1 (configuration not stated) | 60% | -48% | 5.2% | 22% | 14.7% |  |  |  |  |  | 
O=C(Oc1ccc(CC2NC(=S)NC2=O)cc1)c1ccc(Cl)cc1 (configuration not stated) | 40% | -13.6% | -12.9% | 8.6% | 23.5% |  |  |  |  |  | 
O=C(Oc1ccc(CC2NC(=S)NC2=O)cc1)c1ccc(Cl)c(Cl)c1 (configuration not stated) | 40% | 7% | -15.8% | 24.1% | 36.7% |  |  |  |  |  | 
O=C(Oc1ccc(CC2NC(=S)NC2=O)cc1)c1ccc(Cl)c([N+](=O)[O-])c1 (configuration not stated) | 50% | 2.6% | -3.7% | 44.2% | 54.4% |  |  |  |  |  | 
Cc1cccc(C(=O)Oc2ccc(CC3NC(=S)NC3=O)cc2)c1 (configuration not stated) | 50% | 12.7% | -14.8% | 61.3% | 62.8% |  |  |  |  |  | 
O=C(Oc1ccc(CC2NC(=S)NC2=O)cc1)c1ccc([N+](=O)[O-])cc1 (configuration not stated) | 40% | -25.8% | -24.6% | 100% | 100% | 0% | 0% | 0% | 50% | 50% | 60%
COc1ccc(C(=O)Oc2ccc(CC3NC(=S)NC3=O)cc2)cc1 (configuration not stated) | 30% | 32.2% | 25.1% | 17.8% | 33.5% |  |  |  |  |  | 
Cc1ccc(C(=O)Oc2ccc(CC3NC(=S)NC3=O)cc2)cc1 (configuration not stated) | 60% | 16.8% | 1.27% | 38.7% | 27.9% |  |  |  |  |  | 
Cc1cccc(C)c1N(Cn1cccn1)C(=O)CCl [METAZACHLOR] | 70% | 77.7% | 78.6% | 83% | 79% |  |  |  |  |  | 
